Measured values from ChEMBL document CHEMBL1127648, “Synthesis of 2-piperazinylbenzothiazole and 2-piperazinylbenzoxazole derivatives with 5-HT3 antagonist and 5-HT4 agonist properties” (J Med Chem, 1994).

Tests used:
Rattus norvegicus [1] = species: Rattus norvegicus; assay: The compound was evaluated for the percentage inhibition in rat aorta stimulated with 30 uM 5-HT and tested at fixed concentration of 10 uM; assay type: functional
Rattus norvegicus [2] = assay: The compound was evaluated for the percentage increase in gastric emptying for a dose of 7.5 mg/kg perorally in rat; assay type: functional, Stomach; settings: route oral
Summary of the method: (§1)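 Wistar rats (160 ± 10 g) fasted overnight, dosed orally with vehicle or compound. After 60 min, gavage with 40 steel spheroids (1 mm) in 2 mL 3% carboxymethylcellulose. Killed by CO2 60 min later; spheroids left in the stomach were counted. Emptying is expressed as a percentage of paired controls.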

Rattus norvegicus [3] = species: Rattus norvegicus; assay: The compound was evaluated for the intrinsic activity in rat isolated esophageal tunica muscularis mucose; assay type: functional
Summary of the method: (§2)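 Inner smooth-muscle tube of rat oesophagus (external muscularis propria removed), held in Tyrode's solution at 37 °C, pH 7.4, aerated 95% O2/5% CO2, under 250 mg tension, equilibrated 60 min. Relaxation of carbachol-induced contraction measured from agonist concentration-effect curves. Means of 8 experiments (24 for 5-HT).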

Cavia porcellus [4] = species: Cavia porcellus; assay: The compound was evaluated for the pA2 value that was estimated using 2-methyl-5-HT in five to seven different tissues in guinea pig ileum; assay type: functional; settings: read-out: pA2 (converted)
Summary of the method: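 Guinea pig ileum in oxygenated physiological solution with 1 μM methysergide at 37 °C, isometric contractions at 0.5 g tension.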

Rattus norvegicus [5] = assay: The compound was evaluated for the percentage increase in gastric emptying for a dose of 10 mg/kg perorally in rat; assay type: functional, Stomach; settings: route oral; summary of the method: as §1
Rattus norvegicus [6] = species: Rattus norvegicus; assay: The compound was evaluated for the value in rat isolated esophageal tunica muscularis mucose in rat; assay type: functional; summary of the method: as §2
Cavia porcellus [7] = species: Cavia porcellus; assay: The compound was evaluated for the percentage inhibition in guinea pig ileum stimulated with 10 uM 5-HT and tested at fixed concentration of 10 uM; assay type: functional
Summary of the method: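 Guinea pig ileum in oxygenated physiological solution with 1 μM methysergide at 37 °C, isometric recording, 0.5 g resting tension. Response to 10 μM 5-HT set as 100%. After 30 min incubation with compound at 10 μM, 5-HT was re-added; response expressed as % of the previous 5-HT response.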

Rattus norvegicus [8] = assay: The compound was evaluated for the percentage increase in gastric emptying for a dose of 5 mg/kg perorally in rat; assay type: functional, Stomach; settings: route oral; summary of the method: as §1
[9] = target: T1, Serotonin 1 (5-HT1) receptor (Rattus norvegicus, UniProt P28564+P30940+P19327+P28565); assay: The compound was evaluated for the binding affinity towards 5-hydroxytryptamine 1 using [3H]5-HT as radioligand; assay type: protein assay
Summary of the method: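 Membranes were resuspended with 0.1% ascorbic acid and 10 μM pargyline. Incubated with 0.3 nM [3H]-5-HT and varying test concentrations at 37 °C for 10 min, then filtered and counted by scintillation.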

[10] = target: T2, Serotonin 3 (5-HT3) receptor (Rattus norvegicus, UniProt P35563+Q9JJ16); assay: Inhibition of [3H]BRL-43694 binding to rat 5-hydroxytryptamine 3 receptor; assay type: protein-complex assay
T2 sequence (P35563 whole entry): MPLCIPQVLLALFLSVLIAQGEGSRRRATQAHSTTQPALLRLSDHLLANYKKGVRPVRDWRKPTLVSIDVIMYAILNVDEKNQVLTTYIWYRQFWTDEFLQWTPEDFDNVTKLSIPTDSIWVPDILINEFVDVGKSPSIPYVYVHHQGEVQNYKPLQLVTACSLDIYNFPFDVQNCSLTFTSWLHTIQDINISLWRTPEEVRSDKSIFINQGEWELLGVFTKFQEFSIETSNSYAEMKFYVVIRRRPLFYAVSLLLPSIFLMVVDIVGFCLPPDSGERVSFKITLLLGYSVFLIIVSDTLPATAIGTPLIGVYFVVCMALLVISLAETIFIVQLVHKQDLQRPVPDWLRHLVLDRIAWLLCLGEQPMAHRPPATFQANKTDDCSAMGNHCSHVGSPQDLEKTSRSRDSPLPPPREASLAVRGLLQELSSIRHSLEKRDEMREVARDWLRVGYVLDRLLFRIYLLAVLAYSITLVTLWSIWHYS
T2 sequence (Q9JJ16 whole entry): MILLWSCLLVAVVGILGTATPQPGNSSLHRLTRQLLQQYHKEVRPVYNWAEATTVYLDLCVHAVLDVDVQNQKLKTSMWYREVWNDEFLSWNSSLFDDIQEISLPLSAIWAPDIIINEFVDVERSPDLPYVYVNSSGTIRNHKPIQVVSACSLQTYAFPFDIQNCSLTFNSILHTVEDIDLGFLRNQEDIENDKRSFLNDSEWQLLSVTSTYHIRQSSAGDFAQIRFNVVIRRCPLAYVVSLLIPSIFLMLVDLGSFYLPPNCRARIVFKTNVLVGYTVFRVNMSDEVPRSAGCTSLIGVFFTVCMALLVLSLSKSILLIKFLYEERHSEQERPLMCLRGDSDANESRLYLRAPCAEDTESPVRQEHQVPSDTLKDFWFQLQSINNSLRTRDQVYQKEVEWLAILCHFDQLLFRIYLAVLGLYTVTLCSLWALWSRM

D(2) dopamine receptor = D(2) dopamine receptor (Rattus norvegicus, UniProt P61169); assay: Displacement of [3H]spiroperidol from D2 dopamine receptor
[11] = target: T1, Serotonin 1 (5-HT1) receptor; assay: Binding affinity towards 5-hydroxytryptamine 1 receptor using [3H]5-HT as radioligand; assay type: protein assay
Summary of the method: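 Rat cortex homogenized in 50 mM Tris-HCl and preincubated at 37 °C for 10 min. Membranes were resuspended with 0.1% ascorbic acid and 10 μM pargyline. Incubated with 0.3 nM [3H]-5-HT and varying test concentrations at 37 °C for 10 min, then filtered and counted by scintillation. IC50 is the mean of 4–6 experiments.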

[12] = target: Serotonin 3 (5-HT3) receptor (Rattus norvegicus) (UniProt P35563+Q9JJ16); assay: Inhibition dose for 50 percent antagonism for 5-hydroxytryptamine 3 receptor in vivo in rats; assay type: functional, organism-based
Summary of the method: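 Male Sprague-Dawley rats (500–550 g) under urethane (1 g/kg ip), with heart rate taken from the carotid pressure signal. 5-HT 4 μg/kg iv bolus every 15 min elicited von Bezold-Jarisch bradycardia. […] ID50 by Litchfield-Wilcoxon.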

Rattus norvegicus [13] = species: Rattus norvegicus; assay: Agonist potency in rat isolated esophageal tunica muscularis mucose.; assay type: functional; summary of the method: as §2
Rattus norvegicus [14] = assay: The compound was evaluated for the percentage increase in gastric emptying for a dose of 5 mg/kg perorally in rat.; assay type: functional, Stomach; settings: route oral; summary of the method: as §1
[15] = The compound was evaluated for equipotent concentration ratio (ECR). whereECR = IC40 test agonist / IC40 5-HT; assay type: functional
Summary of the method: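 Rat oesophageal tunica muscularis mucosae precontracted with carbachol. Two concentration-effect curves were run in the same strip, first to 5-HT and then to 5-HT or the test agonist. […] Only paired experiments were used.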

Rattus norvegicus [16] = assay: The compound was evaluated for the percentage increase in gastric emptying for a dose of 7.5 mg/kg perorally in rat.; assay type: functional, Stomach; settings: route oral; summary of the method: as §1
Rattus norvegicus [17] = assay: The compound was evaluated for the percentage increase in gastric emptying for a dose of 10 mg/kg perorally in rat.; assay type: functional, Stomach; settings: route oral; summary of the method: as §1
Rattus norvegicus [18] = assay: The compound was evaluated for the percentage increase in gastric emptying for a dose of 1 mg/kg perorally in rat; assay type: functional, Stomach; settings: route oral; summary of the method: as §1
Rattus norvegicus [19] = species: Rattus norvegicus; assay: (§3) The compound was evaluated for the value in rat isolated esophageal tunica muscularis mucose; set-up: species or system Esophagus muscularis mucosa
Summary of the method: (§4)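 Rat oesophageal tunica muscularis mucosae was isolated by removing the muscularis propria. Strips were held in Tyrode's solution (pH 7.4) at 37 °C, aerated with 95% O2/5% CO2, under 250 mg tension, and equilibrated 60 min. Relaxation of carbachol-induced contraction was measured. Paired concentration-effect curves were run in the same preparation, first to 5-HT, then to the test agonist. ECR = IC40 test agonist/IC40 5-HT. Mean of 8 experiments.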

Rattus norvegicus [20] = species: Rattus norvegicus; assay: Ability of compounds to relax oesophagus expressed as equipotent concentration ratio (ECR) where ECR = IC40 test agonist / IC40 5-HT; assay type: functional; summary of the method: as §4
Rattus norvegicus [21] = species: Rattus norvegicus; assay: The compound was evaluated for pEC50 of 5-HT in rat isolated esophageal tunica muscularis mucose; settings: in vitro
Rattus norvegicus [22] = species: Rattus norvegicus; assay: as §3; assay type: functional; summary of the method: as §4

Sequence of D(2) dopamine receptor (P61169 whole entry): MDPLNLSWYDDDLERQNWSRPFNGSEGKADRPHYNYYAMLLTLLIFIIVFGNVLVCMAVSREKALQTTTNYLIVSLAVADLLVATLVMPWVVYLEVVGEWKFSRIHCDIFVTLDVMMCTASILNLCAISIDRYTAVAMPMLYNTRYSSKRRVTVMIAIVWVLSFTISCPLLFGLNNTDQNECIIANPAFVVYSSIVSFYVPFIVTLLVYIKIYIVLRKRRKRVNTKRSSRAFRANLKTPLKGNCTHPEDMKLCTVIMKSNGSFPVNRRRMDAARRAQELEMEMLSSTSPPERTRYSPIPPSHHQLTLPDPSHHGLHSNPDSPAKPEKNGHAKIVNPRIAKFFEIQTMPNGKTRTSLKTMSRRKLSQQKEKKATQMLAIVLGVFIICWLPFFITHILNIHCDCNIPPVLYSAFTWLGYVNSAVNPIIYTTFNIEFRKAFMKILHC

Row | Structure (SMILES) | Inhibition (Rattus norvegicus [1]) [%] | Increase (Rattus norvegicus [5]) [%] | Inhibition (Cavia porcellus [7]) [%] | IC50 [10] [µM] | IC50 (D(2) dopamine receptor) [µM] | IC50 [11] | also measured
1 | O=C(c1ccc(F)cc1)C1CCN(CCn2c(=O)[nH]c3ccccc3c2=O)CC1 [KETANSERIN] | 90 | – | – | – | – | – | –
2 | COc1cc(N)c(Cl)cc1C(=O)NC1CCN(CCCOc2ccc(F)cc2)CC1OC (stereo not given) [CISAPRIDE] | – | 67 | 98.1 | – | – | – | Increase (Rattus norvegicus [2]): 59.5%; Intrinsic activity (Rattus norvegicus [3]): 0.92; Kb (Cavia porcellus [4]): 0.001 µM; EC50 (Rattus norvegicus [6]): 0.0589 µM; Increase (Rattus norvegicus [8]): 47.2%
3 | CCN(CC)CCNC(=O)c1cc(Cl)c(N)cc1OC [METOCLOPRAMIDE] | – | 37.1 | – | – | – | – | –
4 | CCOc1ccccc1N1CCN(c2nc3ccccc3s2)CC1 | 10.3 | – | -22.2 | > 10 | > 10 | – | IC50 [9]: > 10 µM
5 | Oc1ccccc1N1CCN(c2nc3ccccc3s2)CC1 | 49.3 | -14.2 | 40.8 | > 10 | > 10 | > 10 µM | –
6 | c1ccc(CN2CCN(c3nc4ccccc4s3)CC2)cc1 | 14.8 | 44.6 | 74.4 | 0.033 | > 10 | > 0.00001 M | Kb (Cavia porcellus [4]): 0.501 µM; ID50 [12]: 0.16 mg/kg
7 | c1ccc2sc(N3CCN(Cc4ccc5c(c4)OCO5)CC3)nc2c1 | 21.2 | – | 74.5 | 0.95 | > 10 | > 10 µM | Intrinsic activity (Rattus norvegicus [3]): 0.91; EC50 (Rattus norvegicus [13]): 0.263 µM; Increase (Rattus norvegicus [14]): 45%; Kb (Cavia porcellus [4]): 0.316 µM; Ratio [15]: 22; Increase (Rattus norvegicus [16]): 43.3%; Increase (Rattus norvegicus [17]): 62.8%; ID50 [12]: 0.18 mg/kg
8 | Clc1cccc(N2CCN(c3nc4ccccc4s3)CC2)c1 | – | – | -21.9 | > 10 | > 10 | > 10 µM | –
9 | Cc1nccn1CC1CCc2c(c3ccccc3n2C)C1=O (stereo not given) [ONDANSETRON] | – | – | – | – | – | – | Increase (Rattus norvegicus [18]): 44.2%
10 | Oc1ccccc1N1CCN(c2nc3ccccc3o2)CC1 | 29.1 | -30.2 | 46.1 | > 10 | > 10 | > 10 µM | –
11 | COc1ccccc1N1CCN(c2nc3ccccc3s2)CC1 | 7.1 | -27.5 | 43 | > 10 | > 10 | > 10 µM | –
12 | Cc1[nH]c2ccc(O)cc2c1CCN | – | – | – | – | – | – | Intrinsic activity (Rattus norvegicus [3]): 1; CL (Rattus norvegicus [19]): 4.9%; Ratio (Rattus norvegicus [20]): 643
13 | c1ccc2oc(N3CCN(Cc4ccc5c(c4)OCO5)CC3)nc2c1 | 19.4 | 23.1 | 55.8 | > 10 | > 10 | > 10 µM | –
14 | c1ccc(CN2CCN(c3nc4ccccc4o3)CC2)cc1 | 21.9 | 15.1 | 48.8 | > 10 | > 10 | > 10 µM | –
15 | NCCc1c[nH]c2ccc(O)cc12 [SEROTONIN] | – | – | – | – | – | – | pEC50 (Rattus norvegicus [21]): 7.91; Intrinsic activity (Rattus norvegicus [22]): 1
16 | COc1ccccc1N1CCN(c2nc3ccccc3o2)CC1 | 14.7 | – | 25.6 | > 10 | > 10 | > 10 µM | –
